Assay results as given in ChEMBL document CHEMBL3272109, “3-Substituted pyrazole derivatives as inhibitors and inactivators of liver alcohol dehydrogenase” (J Med Chem, 1979).
Calls of active or inactive are those of the source. The calls are words filed in the database; no cut-off is given here.

What was measured:
Alcohol dehydrogenase = Alcohol dehydrogenase (Equus caballus, UniProt P00327+P00328); assay: Inhibition of horse liver alcohol dehydrogenase using ethanol as substrate assessed as dissociation constant by spectrophotometric titration in presence of 1 mM NAD+
Procedure, shortened: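 Difference titration at 300 nm, 0.1 M sodium phosphate pH 7.0, 25 °C, 1 mM NAD⁺, in a double-sector cuvette (0.438-mm path) against a separated-sector reference. Either 19–27 μM enzyme was titrated with pyrazole, or 100 μM pyrazole was titrated with enzyme. Kd from a Scatchard least-squares fit; SD of three determinations.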

[1] = biological target: T1, Alcohol dehydrogenase (Equus caballus) (UniProt P00327+P00328); assay: Competitive inhibition of horse liver alcohol dehydrogenase using ethanol as substrate by spectrophotometric titration in presence of 1 mM NAD+
Procedure, shortened: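 Purified horse liver EE isoenzyme, dialysed and gel-filtered free of ethanol; 10 nM enzyme. Ethanol varied at 0.4–2 mM with NAD⁺ fixed at 1 mM, in 33 mM sodium phosphate pH 7, 25 °C. Rates recorded spectrophotometrically. Constants come from fitting to the competitive inhibition equation; errors are standard errors of the fit.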

[2] = biological target: T1, Alcohol dehydrogenase (Equus caballus); assay: Reversible inhibition of horse liver alcohol dehydrogenase using ethanol as substrate assessed as increase in enzyme activity at 1 mM measured after 40 mins of 100-fold dilution by stopped-flow method in presence of NAD+; set-up: scale not given: the % may be the effect or the level left
Procedure, shortened: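 0.94 μN enzyme was preincubated with 1 mM NAD⁺ and 1 mM pyrazole, then diluted 100-fold into assay mix (0.55 M ethanol, 1.75 mM NAD⁺, pH 9, 25 °C). NAD⁺ reduction followed at 340 nm for 40 min. Rates were taken as tangents at various times and expressed versus the original activity; an apparent first-order dissociation rate constant was derived.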

[3] = biological target: T1, Alcohol dehydrogenase (Equus caballus); assay: Reversible inhibition of horse liver alcohol dehydrogenase using ethanol as substrate assessed as reduction in enzyme activity at 0.1 mM compound in diluted assay mixture measured after 20 to 40 mins by stopped-flow method in presence of NAD+
[4] = biological target: T1, Alcohol dehydrogenase (Equus caballus); assay: Reversible inhibition of horse liver alcohol dehydrogenase using ethanol as substrate assessed as remaining enzyme activity at 1 mM by stopped-flow method in presence of 1 mM NAD+
[5] = biological target: T1, Alcohol dehydrogenase (Equus caballus); assay: Reversible inhibition of horse liver alcohol dehydrogenase using ethanol as substrate at 1 mM measured after 100-fold dilution in presence of NAD+; set-up: scale not given: the % may be the effect or the level left
[6] = biological target: T1, Alcohol dehydrogenase (Equus caballus); assay: Reversible inhibition of horse liver alcohol dehydrogenase using ethanol as substrate by stopped-flow method in presence of 1 mM NAD+
[7] = biological target: T1, Alcohol dehydrogenase (Equus caballus); assay: Inactivation of horse liver alcohol dehydrogenase using ethanol as substrate at 10 mM up to 5 mins by spectrophotometric titration
Procedure, shortened: (§1)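 Enzyme (1 mg/mL) incubated with reagent under 5 min in 0.1 M Na₂P₂O₇ adjusted to pH 8.0 with H₃PO₄, 25 °C, with NAD⁺ where stated. Then 10 μL of reaction mixture diluted into 1 mL standard assay mixture, and the initial velocity of NADH production measured. Activity is given relative to the original.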

[8] = biological target: T1, Alcohol dehydrogenase (Equus caballus); assay: Inactivation of horse liver alcohol dehydrogenase using ethanol as substrate at 200 mM up to 5 mins by spectrophotometric titration; procedure, shortened: as §1
[9] = biological target: T1, Alcohol dehydrogenase (Equus caballus); assay: Inactivation of horse liver alcohol dehydrogenase using ethanol as substrate at 10 to 200 mM up to 5 mins by spectrophotometric titration in presence of 1 mM NAD+; procedure, shortened: as §1

## OCCc1cn[nH]c1
Alcohol dehydrogenase
  Kd: 0.77 µM

## CC(=O)c1cc[nH]n1
[1]
  inhibition: Active
Alcohol dehydrogenase
  Kd: 5100 µM

## Cc1cn[nH]c1 [FOMEPIZOLE]
Alcohol dehydrogenase
  Kd: 0.013 µM

## OCc1cn[nH]c1
Alcohol dehydrogenase
  Kd: 3.6 µM

## OCCc1cc[nH]n1
[1]
  inhibition: Active
Alcohol dehydrogenase
  Kd: 170 µM

## ClCCCc1cc[nH]n1
[2]
  Activity: ≥ 48%
[1]
  inhibition: Active
Alcohol dehydrogenase
  Kd: 40 µM
[3]
  inhibition: 52%
[4]
  Activity: 67%
[5]
  Activity: 10%

## ClCc1cn[nH]c1
Alcohol dehydrogenase
  Kd: 2.7 µM

## ClCCc1cc[nH]n1
[2]
  Activity: ≥ 48%
[1]
  inhibition: Active
Alcohol dehydrogenase
  Kd: 200 µM
[4]
  Activity: 67%
[5]
  Activity: 10%

## O=C(O)c1cc[nH]n1
[1]
  inhibition: Active
Alcohol dehydrogenase
  Kd: 6500 µM

## Cc1cc[nH]n1
[1]
  inhibition: Active
Alcohol dehydrogenase
  Kd: 125 µM

## c1cn[nH]c1 [PYRAZOLE]
[6]
  Activity: 3 ×10⁵ /M/s
Alcohol dehydrogenase
  Kd: 0.2 µM

## OCc1cc[nH]n1
[1]
  inhibition: Active
Alcohol dehydrogenase
  Kd: 150 µM

## OCCCc1cc[nH]n1
[1]
  inhibition: Active
Alcohol dehydrogenase
  Kd: 60 µM

## OCCCc1cn[nH]c1
Alcohol dehydrogenase
  Kd: 0.56 µM

## ClCc1cc[nH]n1
[1]
  inhibition: Active
[7]
  Activity: 36%
[8]
  Activity: 98%
[9]
  Activity: inactive

## ClCCCc1cn[nH]c1
Alcohol dehydrogenase
  Kd: 0.02 µM
